High-throughput results as filed in PubChem.
UHRF1 MBD2 ctr = human UHRF1 methylated DNA binding inhibitors; Q96T88; UHRF1 binding to methylated oligo, TR-FRET; inhibition, % at 4.4 µM; 370,000 compounds, 0.75% hits; in the data active = inhibition above about 21%;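 also: UHRF1 SRA domain binding a hemimethylated CpG hairpin DNA probe; 0% = median of test compound wells and 100% = reference inhibitor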
Target sequence (Q96T88 whole entry, looked up, the tested form may be a part): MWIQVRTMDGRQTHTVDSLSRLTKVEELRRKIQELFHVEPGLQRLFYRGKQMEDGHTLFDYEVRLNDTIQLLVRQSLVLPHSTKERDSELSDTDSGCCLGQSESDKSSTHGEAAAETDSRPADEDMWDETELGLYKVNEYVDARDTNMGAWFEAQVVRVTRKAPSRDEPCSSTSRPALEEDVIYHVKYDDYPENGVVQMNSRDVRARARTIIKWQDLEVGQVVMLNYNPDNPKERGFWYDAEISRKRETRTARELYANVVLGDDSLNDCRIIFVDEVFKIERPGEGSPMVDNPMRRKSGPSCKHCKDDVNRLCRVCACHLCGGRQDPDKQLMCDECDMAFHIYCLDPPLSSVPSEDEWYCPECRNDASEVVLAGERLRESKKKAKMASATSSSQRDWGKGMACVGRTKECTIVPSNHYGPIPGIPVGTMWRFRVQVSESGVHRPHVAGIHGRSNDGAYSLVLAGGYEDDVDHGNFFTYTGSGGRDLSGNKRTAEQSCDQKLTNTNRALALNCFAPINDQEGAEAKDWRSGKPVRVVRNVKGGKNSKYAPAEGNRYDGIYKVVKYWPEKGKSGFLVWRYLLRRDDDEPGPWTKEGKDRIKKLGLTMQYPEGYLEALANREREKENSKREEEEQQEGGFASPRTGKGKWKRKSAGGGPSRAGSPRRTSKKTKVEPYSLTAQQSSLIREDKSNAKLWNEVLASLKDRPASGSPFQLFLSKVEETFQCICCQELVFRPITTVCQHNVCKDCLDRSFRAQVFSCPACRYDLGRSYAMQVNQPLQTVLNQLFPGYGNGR
LEDGF integ inh = blocks HIV-1 LEDGF/p75-dependent DNA integration; TR-FRET IN-LEDGF/p75 DNA integration, Eu/Cy5; inhibition, % at 3.7 µM; 370,000 compounds, 0.64% hits; AID 743269;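 active = inhibition above the screen-wide mean plus 3 SD, cut at about 13% in these data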;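 also: signal is the Cy5 over europium emission ratio at 671 and 618 nm; 0% = plate median of compound wells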
Rin1-Abl PPI inh = human Rin1-Abl interaction inhibition; 360,000 compounds, 0.4% hits; inhibition, % at 7.35 µM; TR-FRET Rin1/Abl binding, biochemical; in the data active = inhibition above about 5%, passing the limit was not always enough
TDP2 inh = blocks human TDP2 phosphodiesterase activity. O95551. 370,000 compounds, 0.34% hits. AID 720702. inhibition, % at 12.8 µM. recombinant TDP2, T5PNP hydrolysis, p-nitrophenol absorbance 415 nm;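 active = inhibition above the mean of all tested compounds plus 3 SD, set per campaign, cut at about 25% in these data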;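 also: 0% = DMSO with enzyme and 100% = buffer with substrate but no TDP2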
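Evaluation: % inhibition relative to enzyme-containing and enzyme-free wells. Material: recombinant human TDP2. Benchmarks: enzyme-free and DMSO wells. Timing: enzyme reaction with compound for 2 h at 37 °C. Compound dosing: 12.8 µM only. Measured by: p-Nitrophenol epi absorbance. Reagent: T5PNP substrate at 5 mM, a TopII-DNA adduct mimic. Replication: single well per compound.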
MBD2 DNA inh = blocks human MBD2 binding to methylated DNA; Q9UBB5; TR-FRET, MBD2 binding to methylated oligonucleotide; inhibition, % at 4.4 µM; 370,000 compounds, 0.31% hits; AID 686964; in the data active = inhibition above about 13%
TDP2 confirm = confirmation of human TDP2 inhibitors; inhibition, % at 12.8 µM; AID 743263; recombinant human TDP2, absorbance read-out; shares compounds with TDP2 inh; 1,100 compounds, 22% hits; in the data active = inhibition above about 25%;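 also: 0% = vehicle with enzyme and 100% = no enzyme buffer only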
IN multimer up = HIV-1 integrase multimerization activation, counter-screen. shares compounds with LEDGF integ inh. TR-FRET HIV-1 integrase multimerization, biochemical. activation, % at 7.7 µM. 2,000 compounds, 17% hits. AID 1053131; in the data active = activation above about 8.9%
TR-FRET interf = counter-screen for LEDGF/p75 integration inhibitors: TR-FRET optical interference | shares compounds with LEDGF integ inh | TR-FRET optical interference counterscreen, HIV-1 IN multimerization | inhibition, % at 7.7 µM | 2,000 tested, under 10 active | AID 1053135;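 active = inhibition above the mean over all tested compounds plus 3 SD, which no compound reached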;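 also: 0% = integrase with antibodies and DMSO and 100% = antibodies without integrase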
LEDGF integ conf = LEDGF/p75-dependent HIV-1 integration inhibition, confirmation | shares compounds with LEDGF integ inh | TR-FRET LEDGF/p75-dependent HIV-1 integration, biochemical | inhibition, % at 3.7 µM | 2,000 compounds, 36% hits; in the data active = inhibition above about 14%
* hit, by the source's call. The list is not random: actives were taken first. Their share in the collection is about 1.9%.

How did Cc1ccc(SC2=C(Sc3ccc(C)cc3)C(=O)c3ccccc3C2=O)cc1 do in these assays?
UHRF1 MBD2 ctr: 0; LEDGF integ inh: -1; Rin1-Abl PPI inh: 2; TDP2 inh: 18; MBD2 DNA inh: -3

Results for Cc1nc2c(nc1C)C(=O)c1ccccc1C2=O ?
UHRF1 MBD2 ctr: -1; LEDGF integ inh: 2; Rin1-Abl PPI inh: -9; TDP2 inh: 6; MBD2 DNA inh: -11

What do the screens show for `CC1(C)CC(=O)N(CC(=O)N2CCN(c3ccc(F)cc3)CC2)c2ccccc2S1(=O)=O`?
UHRF1 MBD2 ctr: 2; LEDGF integ inh: -3; TDP2 inh: 7; MBD2 DNA inh: 2

What do the screens show for `COc1ccc(-n2c(N)c(C(=O)NCc3ccco3)c3nc4ccccc4nc32)cc1`?
UHRF1 MBD2 ctr: -7; LEDGF integ inh: 6; Rin1-Abl PPI inh: 2; TDP2 inh: 27*; MBD2 DNA inh: -9; TDP2 confirm: 3

What do the screens show for `Cc1cc(Br)c2nc(-c3ccc(F)cc3)c(Cc3cccc(Cl)c3)n2c1`?
UHRF1 MBD2 ctr: 8; LEDGF integ inh: -1; TDP2 inh: 4; MBD2 DNA inh: -5

Results for O=c1c2c(-c3ccco3)csc2nc(SCc2cn3cccnc3n2)n1-c1ccccc1 ?
UHRF1 MBD2 ctr: 32*; LEDGF integ inh: 27*; Rin1-Abl PPI inh: -2; TDP2 inh: 0; MBD2 DNA inh: 7; IN multimer up: 2; TR-FRET interf: -8; LEDGF integ conf: 22*

How did Cc1ccc(C(=O)NNC(=O)C2CCN(c3nccc(C)n3)CC2)cc1 do in these assays?
UHRF1 MBD2 ctr: 4; LEDGF integ inh: 18*; Rin1-Abl PPI inh: 1; TDP2 inh: 5; MBD2 DNA inh: 4; IN multimer up: 0; TR-FRET interf: -1; LEDGF integ conf: -6

Results for O=c1cc(-c2ccc(F)cc2)[nH][nH]1 ?
UHRF1 MBD2 ctr: -1; LEDGF integ inh: 17*; Rin1-Abl PPI inh: -1; TDP2 inh: 55*; MBD2 DNA inh: -9; TDP2 confirm: 8; IN multimer up: 2; TR-FRET interf: -12; LEDGF integ conf: 17*

Results for Oc1ccccc1CNc1cccc2cccnc12 ?
UHRF1 MBD2 ctr: -8; LEDGF integ inh: 31*; Rin1-Abl PPI inh: 1; TDP2 inh: 35*; MBD2 DNA inh: -19; TDP2 confirm: 6; IN multimer up: 5; TR-FRET interf: -16; LEDGF integ conf: 0

How did O=C(COC(=O)CCNS(=O)(=O)c1cccs1)Nc1ccccc1 do in these assays?
UHRF1 MBD2 ctr: -1; LEDGF integ inh: 0; Rin1-Abl PPI inh: -1; TDP2 inh: -4; MBD2 DNA inh: 0

How did CCc1nnc(N/N=C/c2ccccc2F)n1N do in these assays?
UHRF1 MBD2 ctr: 8; LEDGF integ inh: 58*; Rin1-Abl PPI inh: -1; TDP2 inh: 66*; MBD2 DNA inh: 1; TDP2 confirm: 4; IN multimer up: 0; TR-FRET interf: 2; LEDGF integ conf: 0

Results for COc1ccc(OC)c(S(=O)(=O)Oc2ccc(N)c3ccccc23)c1 ?
UHRF1 MBD2 ctr: -4; LEDGF integ inh: 14*; Rin1-Abl PPI inh: -4; TDP2 inh: 33*; MBD2 DNA inh: -10; TDP2 confirm: 0; IN multimer up: 4; TR-FRET interf: -15; LEDGF integ conf: -1

What do the screens show for `CCc1ccc(NC(=O)CC2C(=O)N(c3ccc(C)cc3)C(=O)N2CCc2ccncc2)cc1` (configuration not stated)?
UHRF1 MBD2 ctr: 5; LEDGF integ inh: 3; Rin1-Abl PPI inh: 1; TDP2 inh: 5; MBD2 DNA inh: 3

Results for CCOC(=O)c1c(C)oc2c1c(C=NCC1CCCO1)c(O)c1ccccc12 (configuration not stated) ?
UHRF1 MBD2 ctr: 9; LEDGF integ inh: 17*; Rin1-Abl PPI inh: 1; TDP2 inh: 29*; MBD2 DNA inh: -5; TDP2 confirm: 11; IN multimer up: 1; TR-FRET interf: -3; LEDGF integ conf: -1

Results for CN1CCN(CCOCCOc2ccc(Br)cc2Cl)CC1 ?
UHRF1 MBD2 ctr: 1; LEDGF integ inh: 0; Rin1-Abl PPI inh: 4; TDP2 inh: 29*; MBD2 DNA inh: 2; TDP2 confirm: 8

Results for CCCCNC(=O)C1c2ccccc2OCC(=O)N1Cc1ccccn1 (configuration not stated) ?
UHRF1 MBD2 ctr: 0; LEDGF integ inh: 30*; TDP2 inh: 3; MBD2 DNA inh: 2; IN multimer up: -3; TR-FRET interf: 14; LEDGF integ conf: 3

What do the screens show for `C=CCn1c(N)c(C(=O)OC(C)(C)C)c2nc3ccccc3nc21`?
UHRF1 MBD2 ctr: -10; LEDGF integ inh: 0; Rin1-Abl PPI inh: -2; TDP2 inh: 7; MBD2 DNA inh: -6

What do the screens show for `C=CCCC(=O)N1C[C@H]2CON(C)[C@H]2C[C@H]1c1ccccc1Br`?
UHRF1 MBD2 ctr: 1; LEDGF integ inh: -1; Rin1-Abl PPI inh: -1; TDP2 inh: 2; MBD2 DNA inh: 2

What do the screens show for `C[n+]1c2cc(N)ccc2cc2ccc(N)cc21`?
UHRF1 MBD2 ctr: -322; LEDGF integ inh: 40*; Rin1-Abl PPI inh: -192; TDP2 inh: 29*; MBD2 DNA inh: 0; TDP2 confirm: 28*; IN multimer up: 20*; TR-FRET interf: -70; LEDGF integ conf: 45*

How did COc1ccc([C@H]2C[C@H](O)[C@@H](n3cc(COC(=O)c4ccccc4)nn3)CN2CC2CCCCC2)cc1 do in these assays?
UHRF1 MBD2 ctr: 2; LEDGF integ inh: 28*; Rin1-Abl PPI inh: -3; TDP2 inh: -4; MBD2 DNA inh: 1; IN multimer up: -1; TR-FRET interf: 3; LEDGF integ conf: -1

What do the screens show for `COc1cc(OC)cc(-c2csc(N3CCC(C(N)=O)CC3)n2)c1`?
UHRF1 MBD2 ctr: -1; LEDGF integ inh: -1; TDP2 inh: -9; MBD2 DNA inh: -5

What do the screens show for `CN(CCOC(=O)c1cc2ccccc2o1)C1CN(Cc2cn(Cc3ccc([N+](=O)[O-])cc3)nn2)S(=O)(=O)C1` (configuration not stated)?
UHRF1 MBD2 ctr: 0; LEDGF integ inh: 1; TDP2 inh: 16; MBD2 DNA inh: -3

Results for COC(=O)CCC(=O)OC1(C)C(=O)C=C2C=C(C3CC3)N(C3CC3)C=C2C1=O (configuration not stated) ?
UHRF1 MBD2 ctr: 2; LEDGF integ inh: 7; Rin1-Abl PPI inh: 1; TDP2 inh: 38*; MBD2 DNA inh: -1; TDP2 confirm: 10
